Data as given in ChEMBL document CHEMBL4392884, “Sesquiterpene Lactones from Artemisia argyi: Absolute Configuration and Immunosuppressant Activity” (J Nat Prod, 2019).

Tests used:
T-cell [1] = assay: Immunosuppressant activity in human T lymphocytes assessed as inhibition of anti-human CD3 and anti-human CD28 monoclonal antibody-induced T lymphocyte proliferation incubated for 72 hrs by FACS analysis; format: functional, cell-based
How it was run: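 Stimulated human T lymphocytes were exposed to compounds over 0.01−30 μg/mL. Proliferation was read by FACS, with forward and side scatter used to score antiproliferative activity and cytotoxicity together. Three independent experiments were run, expressed as mean ± standard deviation relative to the untreated, stimulated control.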

T-cell [2] = assay: Toxicity in anti-human CD3 and anti-human CD28 monoclonal antibody-stimulated human T lymphocytes assessed as induction of apoptosis at 3 times antiproliferative IC50 incubated for 48 hrs by annexin V-FITC and propidium iodide staining based FACS analysis

SMILES | IC50 (T-cell [1]) [µM] | Activity (T-cell [2])
C=C1C(=O)O[C@@H]2[C@@H]3[C@@]4(C=C[C@@]3(C)[C@@]3(C4)C(=O)O[C@@H]4[C@H]5C(C)=CC(=O)C5=C(C)C[C@H](OC(C)=O)[C@H]43)[C@](C)(O)CC[C@@H]12 | 3.2 | 
C=C1[C@@H](OC(C)=O)C[C@@H](O)[C@]2(C)CCC3=C(COC(C)=O)C(=O)O[C@@H]3[C@@H]12 | 13.8 | 
C=C1C(=O)O[C@H]2[C@H]1[C@@H](OC(C)=O)CC(C)=C1C[C@H]3O[C@@]3(C)[C@@H]12 | 1.9 | Non-Toxic
C=C1C(=O)O[C@H]2[C@H]1CC[C@@](C)(O)[C@@]13O[C@@H]1[C@@H]1O[C@]1(C)[C@H]23 | 3.7 | 
C=C1C(=O)O[C@H]([C@H]2C(=O)C=C[C@@]2(C)O)[C@H]1CCC(C)=O (relative stereo) | 1.2 | 
C=C1C(=O)O[C@H]([C@@H]2C(=O)C=C[C@]2(C)O)[C@H]1CCC(C)=O (relative stereo) [SECOTANAPARTHOLIDE B] | 1 | 
C=C1C(=O)O[C@H]2[C@H]1CC[C@@](C)(O)[C@]13O[C@H]1[C@H]1O[C@@]1(C)[C@H]23 [ARTECANIN] | 2.7 | 
COc1ccc(-c2cc(=O)c3c(O)c(OC)c(O)cc3o2)cc1OC [EUPATILIN] | 11.7 | 
COc1cc(-c2cc(=O)c3c(O)c(OC)c(O)cc3o2)ccc1O [JACEOSIDINE] | 5.8 | 
C=C1C(=O)O[C@@H]2[C@H]3C(C)=CC[C@@H](O)[C@]3(C)CC[C@@H]12 [SANTAMARIN] | 19.6 | 
